Test results reported in EPA's CvTdb concentration-time database.

Tested on: human
Test: concentration in blood after dosing; negative times count back from the end of exposure
Conditions: dosed: ethanol, inhalation, duration: 4 hr
Procedure, shortened: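 Data points giving concentration or amount against time came from published in vivo toxicokinetic studies and from two structured collections. PubMed searching, classifier screening and manual review located the studies. Most points were digitised from plot screenshots using WebPlotDigitizer, the rest were copied from tables, and all keep their reported units.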

CCO [ethanol]
concentration in blood [ng/mL]
Conditions	female	male
0.4897 h, 125 ppm	60	62.3
0.4897 h, 250 ppm	–	101
0.4897 h, 450 ppm	158	201
0.4966 h, 750 ppm	299	227
0.4966 h, 1000 ppm	571	267
0.9954 h, 250 ppm	74.2	67.1
1.002 h, 125 ppm	42.9	40.8
1.002 h, 450 ppm	101	112
1.002 h, 750 ppm	153	94
1.002 h, 1000 ppm	248	142

concentration in blood [ng/mL], during exposure
Conditions	-33 s	-8 s	-4 h	-3.002 h	-2.995 h	-1.007 h	-1 h
125 ppm, female	–	179	35.6	165	–	–	158
125 ppm, male	–	196	36.9	165	–	–	196
250 ppm, female	451	–	78.9	374	–	445	–
250 ppm, male	–	–	42.9	468	–	457	–
450 ppm, female	1000	–	52.4	851	–	–	1000
450 ppm, male	1090	–	–	851	–	–	905
750 ppm, female	–	1620	65.5	–	1430	–	1860
750 ppm, male	–	2060	–	–	1770	–	1510
1000 ppm, female	2640	–	133	–	2300	–	2510
1000 ppm, male	2920	–	–	–	2810	–	2360
